PAFAH1B3 inh – PAFAH1B3 enzyme inhibitors, primary screen, biochemical, fluorescence polarization, human; Platelet-activating factor acetylhydrolase IB subunit alpha1 (Homo sapiens), Q15102; recombinant PAFAH1B3, FP-rhodamine probe; inhibition, % at 3.39 µM; 340,000 tested, 0.28% active; AID 492972, 2010;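 active = inhibition above the screen-wide average of all tested compounds plus 3 SD, cut at about 25% in these data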;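 note: 0% = enzyme with DMSO only and 100% = wells lacking PAFAH1B3 protein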
Target sequence (Q15102 whole entry, looked up): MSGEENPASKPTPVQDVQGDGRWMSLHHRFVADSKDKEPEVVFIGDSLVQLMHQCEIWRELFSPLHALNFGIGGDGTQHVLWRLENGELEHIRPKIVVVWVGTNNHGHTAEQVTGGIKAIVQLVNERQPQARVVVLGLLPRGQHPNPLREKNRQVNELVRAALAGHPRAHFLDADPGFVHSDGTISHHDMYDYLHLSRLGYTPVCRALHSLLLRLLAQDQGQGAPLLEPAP
ASAP1 inh – inhibitors of human ASAP1 ArfGAP activity, primary screen, biochemical, fluorescence polarization; Arf-GAP with SH3 domain, ANK repeat and PH domain-containing protein 1 (Homo sapiens), …; inhibition, % at 16.5 µM; ASAP1-stimulated ARF1 GTP hydrolysis, GDP FP detection; 360,000 tested, 0.19% active; in the data active = inhibition above about 25%;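 note: 0% = vehicle with enzyme and substrate and 100% = no enzyme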
pPAFAH FP inh – pPAFAH enzyme inhibitors, primary screen, biochemical, fluorescence polarization, human | inhibition, % at 3.39 µM | 330,000 tested, 1.5% active | recombinant pPAFAH, FP-rhodamine probe fluorescence polarization;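 active = inhibition above the mean inhibition across the screen plus 3 SD, cut at about 25% in these data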;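 note: inhibitors block binding of the rhodamine activity-based probe so polarization drops; 0% = enzyme with DMSO and 100% = wells lacking pPAFAH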
PAFAH1B2 inh – PAFAH1B2 enzyme inhibitors, primary screen, biochemical, fluorescence polarization, human. inhibition, % at 3.39 µM. recombinant PAFAH1B2, FP-rhodamine activity probe. 340,000 tested, 1.2% active;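 active = inhibition above the mean of all tested compounds plus 3 SD, cut at about 24% in these data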;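 note: 0% = enzyme with DMSO and 100% = wells lacking PAFAH1B2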
Target sequence (P68402 whole entry, looked up): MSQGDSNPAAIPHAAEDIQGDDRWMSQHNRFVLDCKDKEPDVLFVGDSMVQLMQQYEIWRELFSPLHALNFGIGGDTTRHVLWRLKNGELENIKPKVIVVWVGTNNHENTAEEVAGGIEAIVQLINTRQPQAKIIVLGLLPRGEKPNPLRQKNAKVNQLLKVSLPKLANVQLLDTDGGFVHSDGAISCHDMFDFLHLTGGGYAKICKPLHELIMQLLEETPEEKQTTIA
PAFAH2 FP inh – PAFAH2 enzyme inhibitors, primary screen, biochemical, fluorescence polarization, human. inhibition, % at 3.39 µM. 340,000 tested, 0.99% active. Platelet-activating factor acetylhydrolase 2, cytoplasmic (Homo sapiens), Q99487. recombinant PAFAH2, FP-rhodamine activity probe. AID 492956, 2010;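 active = inhibition above the mean over all tested compounds plus 3 SD, cut at about 30% in these data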;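 note: inhibitors block probe labeling of enzyme so polarization drops; 0% = enzyme with DMSO and 100% = wells lacking PAFAH2 protein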
ARFGAP1 inh – inhibitors of rat ARFGAP1 GAP activity, primary screen, biochemical, fluorescence polarization, GDP tracer; ADP-ribosylation factor GTPase-activating protein 1 (Rattus norvegicus), Q62848; Arfgap1-stimulated ARF1 GTP hydrolysis, GDP FP detection; inhibition, % at 16.5 µM; 360,000 tested, 0.26% active;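 active = inhibition above a per-plate limit, mean inhibition of low control wells plus 3 SD, cut at about 25% in these data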;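 note: 0% = DMSO wells with enzyme and 100% = wells lacking Arfgap1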
Target sequence (Q62848 1-136 limits assumed): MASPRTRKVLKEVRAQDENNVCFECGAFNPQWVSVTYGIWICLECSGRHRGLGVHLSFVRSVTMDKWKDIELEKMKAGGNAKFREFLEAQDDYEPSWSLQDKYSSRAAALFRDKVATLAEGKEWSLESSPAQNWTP
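Assay system: purified rat His6-Arfgap1 residues 1-136 (GAP domain); Reagent: human Δ17 ARF1 bound to GTP; Dosing: 16.5 µM single point, 1.26% DMSO; Times: GTP hydrolysis reaction 2 h at 25 °C; Signal: FP, GDP Alexa 633 tracer displaced from anti-GDP antibody, 620/688 nm; Measure: % inhibition from polarization.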
Active calls of the source: *; x = no result given. Rows were chosen to be rich in hits. Some 2.7% of all compounds tested hit in one or more screens of this group.

SMILES | PAFAH1B3 inh | ASAP1 inh | pPAFAH FP inh | PAFAH1B2 inh | PAFAH2 FP inh | ARFGAP1 inh
O=C(c1cccc(Cl)c1)N1CCn2c1nc1ccccc12 | -3 | -5 | -1 | -2 | 0 | 8
CC(C)[C@H](NC(=O)CC1CCCC1)C(=O)N1CCC[C@H]1C(=O)NCc1ccccc1 | x | 4 | x | x | x | 16
O=C(O)C1CCCN1C(=O)c1cccc(Cl)c1 (stereo not given) | x | -4 | x | x | x | -5
O=C(CSc1nc2ccccc2s1)Nc1cc(S(=O)(=O)N2CCOCC2)ccc1O | 19 | -5 | 18 | 87* | 84* | 7
COc1ccc2[nH]c(C(=O)NCCN3CCOCC3)cc2c1 | 6 | -4 | -4 | 36* | 5 | -2
O=C(O)CSc1cc(NS(=O)(=O)c2ccc(Br)cc2)c2ccccc2c1O | 63* | 3 | 16 | 52* | 42* | -1
Cc1cccc(NC(=O)CSc2nc(-c3ccccc3)c(C#N)c(=O)[nH]2)c1C | 1 | -6 | 14 | 4 | 7 | -7
NC(=O)CSc1nc2scc(-c3ccco3)c2c(=O)n1-c1ccccc1 | 3 | 7 | 28* | 5 | 3 | 6
S=C(c1ccccc1)N(c1ccccc1)c1ccccc1 | 4 | -7 | 6 | 38* | 1 | -14
CC(=O)N1CCOc2ccc(S(=O)(=O)NCCc3ccc(C)cc3)cc21 | 4 | -6 | 10 | 32* | -2 | -5
C=CCNc1cccc2c1S(=O)(=O)N[C@H](CC(C)C)CO2 | x | 1 | x | x | x | -2
Clc1ccc(C2Nc3cccc4cccc(c34)N2)c(Cl)c1 | 11 | 6 | x | 9 | 5 | -8
Cc1cc(-c2ccccc2)n[nH]1 | -1 | 9 | 0 | 1 | 12 | -3
Cc1cc2c(nc1C)CCCN2S(=O)(=O)c1ccc(C(F)(F)F)cc1 | x | -7 | x | x | x | 10
CCOC(=O)C1CCCN(S(=O)(=O)c2ccc(S(=O)(=O)N3CCCC3)cc2)C1 (stereo not given) | 7 | 4 | -5 | -3 | 15 | -1
C[C@H](CO)N1C[C@H](C)[C@@H](CN(C)C(=O)Nc2cccc(F)c2)OCc2cn(nn2)CCCC1=O | x | -12 | x | x | x | -2
O=C(Nc1ccccn1)c1ccc(S(=O)(=O)N2CCCC2)cc1 | 4 | -7 | 7 | -1 | 4 | 21
CN(C(=O)COC(=O)C1=COCCO1)C1(C#N)CCCCC1 | -2 | -6 | 1 | 2 | 9 | -7
CC(=O)Nc1ccc(S(=O)(=O)N2CCC(C(=O)NCCc3ccc(Cl)cc3)CC2)cc1 | 0 | 16 | x | 27* | 0 | 8
O=C(NCCc1ccccc1Cl)[C@@H]1CCCN1C(=O)[C@@H](NC(=O)N1CCOCC1)C1CCCCC1 | x | -6 | x | x | x | -6
CCCCOc1ccc(C(=O)OCC(=O)NC2CCCC2)cc1 | 1 | 4 | 25* | 2 | 85* | -5
O=C(NCc1ccccc1)[C@H]1CCCN1C(=O)[C@H]1CCCN1C(=O)c1ccc(F)c(F)c1 | x | 5 | x | x | x | 8
Oc1ccc(Cc2ccc(Cl)cc2)c(O)c1 | 6 | 1 | -5 | 72* | 0 | -3
O=C1SC(SCc2ccccc2Cl)=N/C1=C\c1ccc(C(=O)O)cc1 | 6 | -14 | 4 | 28* | 62* | -4
CC(C)CCCCCCNC(=S)Nc1ccc(S(=O)(=O)N2CCOCC2)cc1 | -19 | 0 | 0 | -11 | -51 | 4
SMILES | PAFAH1B3 inh | ASAP1 inh | pPAFAH FP inh | PAFAH1B2 inh | PAFAH2 FP inh | ARFGAP1 inh
S=c1[nH]nc(-c2cc(-c3ccco3)[nH]n2)n1-c1ccccc1Cl | 17 | -6 | 29* | 9 | 19 | 18
O=C(O)CN1C(=O)/C(=C\c2cc([N+](=O)[O-])ccc2OCc2ccccc2Cl)SC1=S | 12 | 0 | 45* | 7 | 25 | -5
COc1ccc(OCC2CN(Cc3ccccc3)S(=O)(=O)CCO2)cc1 (stereo not given) | x | -5 | x | x | x | 1
CN(C)CCO[C@@H](c1ccc(Cl)cc1)c1ccccn1 | 5 | -18 | 27* | -1 | -2 | -8
COc1cc(C2Nc3cccc4cccc(c34)N2)ccc1O | 37* | 0 | 5 | 25* | -29 | 13
CC(NC(=O)COC(=O)/C(=C/c1cccs1)c1cccs1)c1ccccc1 (stereo not given) | 4 | 0 | 12 | -1 | 13 | -5
C[C@H](NC(=O)OCc1ccccc1)c1nnc([C@H](Cc2ccccc2)NC(=O)OC(C)(C)C)o1 | -2 | -4 | 26* | 5 | -2 | -9
CCN=C1NC(c2ccc(F)cc2)C(C(=O)OC)=C(C)N1Cc1cccc(C(F)(F)F)c1 (stereo not given) | x | -10 | x | x | x | 8
O=C1NC(=O)C2C3C=CC(C12)C1C(=O)NC(=O)C31 (stereo not given) | x | -1 | x | x | x | 1
CC1SC(=S)N(c2ccc(N(C)C)cc2)C1=O (stereo not given) | 10 | -3 | 29* | 1 | -4 | -12
COC(=O)C1=C(C)N(Cc2ccccc2C(F)(F)F)C(=NCc2ccc(C(F)(F)F)cc2)NC1c1ccccc1 (stereo not given) | x | 1 | x | x | x | 12
NS(=O)(=O)c1ccc(NC(=O)CN2CCN(S(=O)(=O)c3ccc(F)cc3)CC2)cc1 | 4 | -16 | 2 | 3 | -2 | -1
CC1CCC(C(C)C)C(OC(=O)CSc2nnc(N)s2)C1 (stereo not given) | 2 | 0 | -2 | 27* | 7 | -3
O=C1NCCOC(=O)[C@@H](Cc2ccc(F)cc2)C/C=C\C[C@@H]1CC(=O)N(CCO)Cc1ccccc1 | 1 | -13 | 4 | 26* | -1 | -6
O=C(COC(=O)Cc1ccsc1)Nc1ccccc1 | 12 | -20 | 27* | -3 | 15 | -4
O=C(O)c1cccc(N/N=C(\N=Nc2ccccc2)c2ccccc2)c1 | -5 | -7 | 25* | 3 | 17 | -5
NC(=O)/C(=N\OC(=O)c1ccco1)c1nc(-c2ccc(Br)cc2)cs1 | 25 | 7 | 32* | 15 | 7 | -15
Cc1cnc(SCc2ccc(Cl)cc2Cl)[nH]c1=O | 11 | 5 | 6 | 27* | 5 | 7
CCOC(=O)N1CCN(C(=O)C[C@H]2C[C@@]3(C(=O)OC)C(=C[C@H](COCc4ccccc4)O[C@@H]3C)N(CCC3=CCCCC3)C2=O)CC1 | x | 4 | x | x | x | -6
C/C(=N\OC(=O)c1ccc(F)cc1)c1sc(-c2ccc(Cl)cc2)nc1C | 3 | -5 | 3 | 3 | 0 | -2

Bioassay records (PubChem)
